From ChEMBL document CHEMBL1165943, “Design and synthesis of new anticancer pyrimidines with multiple-kinase inhibitory effect” (Bioorg Med Chem, 2010)

How the values were obtained:
Format in all cases: functional
HL-60(TB) = assay: Cytotoxicity against human HL-60(TB) cells assessed as cell growth at 10 uM; settings: Homo sapiens, HL-60; read-out: Activity
How it was run: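 Single-concentration 10 µM screen of HL-60(TB) within the 60-line panel, grown in RPMI 1640 with 5% FBS. The drug from DMSO stock is incubated 48 h at 37 °C, settled cells are TCA-fixed and SRB-stained, and absorbance is read at 515 nm. Percent growth is reported, and inhibition % is taken as 100 minus growth %.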

HCC 2998 = assay: Cytotoxicity against human HCC2998 cells assessed as cell growth at 10 uM; settings: Homo sapiens, HCC 2998; read-out: Activity
How it was run: (§1)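 Single-concentration screen at 10 μM across the 60-cell-line panel (nine tissue types); growth percentage recorded per cell line, with inhibition taken as 100 minus growth percentage.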

MOLT-4 = assay: Cytotoxicity against human MOLT4 cells assessed as cell growth at 10 uM; settings: Homo sapiens, MOLT-4; read-out: Activity
How it was run: (§2)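 Single-dose screen at 10 μM across the 60-cell-line panel. Cells grown in RPMI 1640 with 5% FBS and 2 mM L-glutamine, seeded at 5,000–40,000 cells/well according to doubling time, and treated 24 h later. Exposure lasted 48 h at 37 °C, 5% CO₂. Adherent cells were fixed with cold TCA, suspension cells were fixed settled, and both were stained with SRB and read at 515 nm. Growth % was recorded, with inhibition % = 100 − growth %.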

IGROV-1 = assay: Cytotoxicity against human IGROV1 cells assessed as cell growth at 10 uM; settings: Homo sapiens, IGROV-1; read-out: Activity; how it was run: as §2
U-251 = assay: Cytotoxicity against human U251 cells assessed as cell growth at 10 uM; settings: Homo sapiens, U-251; read-out: Activity; how it was run: as §2
SF-539 = assay: Cytotoxicity against human SF539 cells assessed as cell growth at 10 uM; settings: Homo sapiens, SF-539; read-out: Activity; how it was run: as §2
NCI-H322M = assay: Cytotoxicity against human NCI-H322M cells assessed as cell growth at 10 uM; settings: Homo sapiens, NCI-H322M; read-out: Activity; how it was run: as §2
NCI-H460 = assay: Cytotoxicity against human NCI-H460 cells assessed as cell growth at 10 uM; settings: Homo sapiens, NCI-H460; read-out: Activity; how it was run: as §2
HT-29 = assay: Cytotoxicity against human HT-29 cells assessed as cell growth at 10 uM; settings: Homo sapiens, HT-29; read-out: Activity; how it was run: as §1
SR = assay: Cytotoxicity against human SR cells assessed as cell growth at 10 uM; settings: Homo sapiens, SR; read-out: Activity; how it was run: as §2
NCI-H522 = assay: Cytotoxicity against human NCI-H522 cells assessed as cell growth at 10 uM; settings: Homo sapiens, NCI-H522; read-out: Activity; how it was run: as §2
SK-OV-3 = assay: Cytotoxicity against human SKOV3 cells assessed as cell growth at 10 uM; settings: Homo sapiens, SK-OV-3; read-out: Activity; how it was run: as §2
SF-268 = assay: Cytotoxicity against human SF268 cells assessed as cell growth at 10 uM; settings: Homo sapiens, SF-268; read-out: Activity; how it was run: as §2
Malme-3M = assay: Cytotoxicity against human MALME-3M cells assessed as cell growth at 10 uM; settings: Homo sapiens, Malme-3M; read-out: Activity; how it was run: as §2
SNB-75 = assay: Cytotoxicity against human SNB75 cells assessed as cell growth at 10 uM; settings: Homo sapiens, SNB-75; read-out: Activity; how it was run: as §2
NCI/ADR-RES = assay: Cytotoxicity against human NCI/ADR-RES cells assessed as cell growth at 10 uM; settings: Homo sapiens, NCI/ADR-RES; read-out: Activity; how it was run: as §2
CAKI-1 = assay: Cytotoxicity against human Caki1 cells assessed as cell growth at 10 uM; settings: Homo sapiens, CAKI-1; read-out: Activity; how it was run: as §1
K562 = assay: Cytotoxicity against human K562 cells assessed as cell growth at 10 uM; settings: Homo sapiens, K562; read-out: Activity; how it was run: as §2
HCT-15 = assay: Cytotoxicity against human HCT15 cells assessed as cell growth at 10 uM; settings: Homo sapiens, HCT-15; read-out: Activity; how it was run: as §1
ACHN = assay: Cytotoxicity against human ACHN cells assessed as cell growth at 10 uM; settings: Homo sapiens, ACHN; read-out: Activity; how it was run: as §1
SK-MEL-28 = assay: Cytotoxicity against human SK-MEL-28 cells assessed as cell growth at 10 uM; settings: Homo sapiens, SK-MEL-28; read-out: Activity; how it was run: as §2
HOP-62 = assay: Cytotoxicity against human HOP62 cells assessed as cell growth at 10 uM; settings: Homo sapiens, HOP-62; read-out: Activity; how it was run: as §1
SF-295 = assay: Cytotoxicity against human SF295 cells assessed as cell growth at 10 uM; settings: Homo sapiens, SF-295; read-out: Activity; how it was run: as §2
OVCAR-3 = assay: Cytotoxicity against human OVCAR-3 cells assessed as cell growth at 10 uM; settings: Homo sapiens, OVCAR-3; read-out: Activity; how it was run: as §2
UO-31 = assay: Cytotoxicity against human UO31 cells assessed as cell growth at 10 uM; settings: Homo sapiens, UO-31; read-out: Activity; how it was run: as §2
SK-MEL-2 = assay: Cytotoxicity against human SK-MEL-2 cells assessed as cell growth at 10 uM; settings: Homo sapiens, SK-MEL-2; read-out: Activity; how it was run: as §2
SW-620 = assay: Cytotoxicity against human SW620 cells assessed as cell growth at 10 uM; settings: Homo sapiens, SW-620; read-out: Activity; how it was run: as §2
MDA-MB-468 = assay: Cytotoxicity against human MDA-MB-468 cells assessed as cell growth at 10 uM; settings: Homo sapiens, MDA-MB-468; read-out: Activity; how it was run: as §2
DU-145 = assay: Cytotoxicity against human DU145 cells assessed as cell growth at 10 uM; settings: Homo sapiens, DU-145; read-out: Activity; how it was run: as §1
SK-MEL-5 = assay: Cytotoxicity against human SK-MEL-5 cells assessed as cell growth at 10 uM; settings: Homo sapiens, SK-MEL-5; read-out: Activity; how it was run: as §2
OVCAR-8 = assay: Cytotoxicity against human OVCAR8 cells assessed as cell growth at 10 uM; settings: Homo sapiens, OVCAR-8; read-out: Activity; how it was run: as §2
EKVX = assay: Cytotoxicity against human EKVX cells assessed as cell growth at 10 uM; settings: Homo sapiens, EKVX; read-out: Activity; how it was run: as §1
TK-10 = assay: Cytotoxicity against human TK10 cells assessed as cell growth at 10 uM; settings: Homo sapiens, TK-10; read-out: Activity; how it was run: as §2
T47D = assay: Cytotoxicity against human T47D cells assessed as cell growth at 10 uM; settings: Homo sapiens, T47D; read-out: Activity; how it was run: as §2
HCT-116 = assay: Cytotoxicity against human HCT116 cells assessed as cell growth at 10 uM; settings: Homo sapiens, HCT-116; read-out: Activity; how it was run: as §1
KM12 = assay: Cytotoxicity against human KM12 cells assessed as cell growth at 10 uM; settings: Homo sapiens, KM12; read-out: Activity; how it was run: as §2
OVCAR-4 = assay: Cytotoxicity against human OVCAR4 cells assessed as cell growth at 10 uM; settings: Homo sapiens, OVCAR-4; read-out: Activity; how it was run: as §2
M14 = assay: Cytotoxicity against human M14 cells assessed as cell growth at 10 uM; settings: Homo sapiens, M14; read-out: Activity; how it was run: as §2

## Cc1cc(-c2cccnc2)nc(NC(=O)c2cccc(C(F)(F)F)c2)n1
HL-60(TB)
  growth at 10 µM: 97%
HCC 2998
  growth at 10 µM: 99.3%
MOLT-4
  growth at 10 µM: 96.6%
IGROV-1
  growth at 10 µM: 103%
U-251
  growth at 10 µM: 97%
SF-539
  growth at 10 µM: 99.3%
NCI-H322M
  growth at 10 µM: 100%
NCI-H460
  growth at 10 µM: 103%
HT-29
  growth at 10 µM: 98.9%
SR
  growth at 10 µM: 106%
NCI-H522
  growth at 10 µM: 91.9%
SK-OV-3
  growth at 10 µM: 101%
SF-268
  growth at 10 µM: 103%
Malme-3M
  growth at 10 µM: 105%
SNB-75
  growth at 10 µM: 93.5%
NCI/ADR-RES
  growth at 10 µM: 91.2%
CAKI-1
  growth at 10 µM: 83.6%
K562
  growth at 10 µM: 89%
HCT-15
  growth at 10 µM: 98.3%
ACHN
  growth at 10 µM: 105%
SK-MEL-28
  growth at 10 µM: 108%
HOP-62
  growth at 10 µM: 106%
SF-295
  growth at 10 µM: 101%
OVCAR-3
  growth at 10 µM: 116%
UO-31
  growth at 10 µM: 86.7%
SK-MEL-2
  growth at 10 µM: 93.5%
SW-620
  growth at 10 µM: 105%
MDA-MB-468
  growth at 10 µM: 96.7%
DU-145
  growth at 10 µM: 101%
SK-MEL-5
  growth at 10 µM: 99%
OVCAR-8
  growth at 10 µM: 96.6%
EKVX
  growth at 10 µM: 101%
TK-10
  growth at 10 µM: 102%
T47D
  growth at 10 µM: 95.5%
HCT-116
  growth at 10 µM: 105%
KM12
  growth at 10 µM: 109%
OVCAR-4
  growth at 10 µM: 103%
M14
  growth at 10 µM: 109%

## CC(=O)c1ccccc1-c1ccc(-c2ccnc(NC(=O)Nc3cc(N4CCOCC4)cc(C(F)(F)F)c3)n2)cn1
HL-60(TB)
  growth at 10 µM: 95.7%
HCC 2998
  growth at 10 µM: 106%
MOLT-4
  growth at 10 µM: 87.1%
IGROV-1
  growth at 10 µM: 70.8%
U-251
  growth at 10 µM: 56.4%
SF-539
  growth at 10 µM: 44.3%
NCI-H322M
  growth at 10 µM: 90.1%
NCI-H460
  growth at 10 µM: 87.4%
HT-29
  growth at 10 µM: 33.1%
SR
  growth at 10 µM: 86.2%
NCI-H522
  growth at 10 µM: 60.2%
SK-OV-3
  growth at 10 µM: 71.5%
SF-268
  growth at 10 µM: 63.9%
Malme-3M
  growth at 10 µM: 24.8%
SNB-75
  growth at 10 µM: 8.55%
NCI/ADR-RES
  growth at 10 µM: 58.1%
CAKI-1
  growth at 10 µM: 83.5%
K562
  growth at 10 µM: 83.3%
HCT-15
  growth at 10 µM: 84.2%
ACHN
  growth at 10 µM: 45.7%
SK-MEL-28
  growth at 10 µM: -74.8%
HOP-62
  growth at 10 µM: 7.86%
SF-295
  growth at 10 µM: 74.8%
OVCAR-3
  growth at 10 µM: 123%
UO-31
  growth at 10 µM: 92.1%
SK-MEL-2
  growth at 10 µM: 60.8%
SW-620
  growth at 10 µM: 90.5%
MDA-MB-468
  growth at 10 µM: 82.1%
DU-145
  growth at 10 µM: 45.3%
SK-MEL-5
  growth at 10 µM: 43.2%
OVCAR-8
  growth at 10 µM: 43%
EKVX
  growth at 10 µM: 88.2%
TK-10
  growth at 10 µM: 47.8%
T47D
  growth at 10 µM: 79.8%
HCT-116
  growth at 10 µM: 63%
KM12
  growth at 10 µM: 90.4%
OVCAR-4
  growth at 10 µM: 27.5%
M14
  growth at 10 µM: 8.07%

## CC(=O)Nc1cccc(-c2ccc(-c3ccnc(NC(=O)Nc4cc(C(F)(F)F)cc(C(F)(F)F)c4)n3)cn2)c1.Cl
HL-60(TB)
  growth at 10 µM: 60.1%
HCC 2998
  growth at 10 µM: 70.7%
MOLT-4
  growth at 10 µM: 53.3%
IGROV-1
  growth at 10 µM: 76%
U-251
  growth at 10 µM: -25.4%
SF-539
  growth at 10 µM: 75.6%
NCI-H322M
  growth at 10 µM: 41.8%
NCI-H460
  growth at 10 µM: 34.5%
HT-29
  growth at 10 µM: 9.2%
SR
  growth at 10 µM: 68%
NCI-H522
  growth at 10 µM: 8.5%
SK-OV-3
  growth at 10 µM: 83.1%
SF-268
  growth at 10 µM: 83.6%
Malme-3M
  growth at 10 µM: 52.3%
SNB-75
  growth at 10 µM: 87.2%
NCI/ADR-RES
  growth at 10 µM: 45.5%
CAKI-1
  growth at 10 µM: 50.9%
K562
  growth at 10 µM: 34.8%
HCT-15
  growth at 10 µM: 60.3%
ACHN
  growth at 10 µM: 60.5%
SK-MEL-28
  growth at 10 µM: -37.6%
HOP-62
  growth at 10 µM: -3.2%
SF-295
  growth at 10 µM: 49%
OVCAR-3
  growth at 10 µM: 67.8%
UO-31
  growth at 10 µM: 54.7%
SK-MEL-2
  growth at 10 µM: 62.1%
SW-620
  growth at 10 µM: 85.2%
MDA-MB-468
  growth at 10 µM: -30.3%
DU-145
  growth at 10 µM: 89.2%
SK-MEL-5
  growth at 10 µM: -25.5%
OVCAR-8
  growth at 10 µM: 27.9%
EKVX
  growth at 10 µM: 69.2%
TK-10
  growth at 10 µM: 76%
T47D
  growth at 10 µM: -11.3%
HCT-116
  growth at 10 µM: 50.5%
KM12
  growth at 10 µM: 72.7%
OVCAR-4
  growth at 10 µM: 7.08%
M14
  growth at 10 µM: 46.5%
